{"source": "ChEMBL document CHEMBL1122774", "about": "“Tri- and tetrapeptide analogues of kinins as potential renal vasodilators” (J Med Chem, 1984)", "key": {"Canis familiaris [1]": {"test_system": "Canis familiaris", "test": "In vivo percent change in canine heart rate at 30 ug/Kg/min.", "assay_type": "functional, Canis lupus familiaris", "outline": "(§1)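 Primary screen in anesthetized dogs (7-17 kg). Drug infused separately at 3, 30 and 300 µg/(kg min), each infusion lasting 5 min, at about 15-min intervals. Read-outs are renal blood flow, mean arterial blood pressure, heart rate, and RVR (MABP / mean RBF), as percent change. Significance thresholds are defined per number of dogs; n = 1-3 dogs.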"}, "Canis familiaris [2]": {"test_system": "Canis familiaris", "test": "In vivo percent change in canine renal blood flow (RBF) at 3 ug/Kg/min.", "assay_type": "functional, Canis lupus familiaris, Kidney", "outline": "as §1"}, "Canis familiaris [3]": {"test_system": "Canis familiaris", "test": "In vivo percent change in canine renal vascular resistance (RVR) at 3 ug/Kg/min.", "assay_type": "functional, Canis lupus familiaris", "outline": "as §1"}, "Canis familiaris [4]": {"test_system": "Canis familiaris", "test": "In vivo percent change in canine renal vascular resistance (RVR) at 300 ug/Kg/min.", "assay_type": "functional, Canis lupus familiaris", "outline": "as §1"}, "Canis familiaris [5]": {"test_system": "Canis familiaris", "test": "Renal vasodilator activity in anesthetized dogs and percent change in renal vascular resistance (RVR) was determined at 30 ug/Kg/min", "assay_type": "functional, Canis lupus familiaris", "outline": "as §1"}, "Canis familiaris [6]": {"test_system": "Canis familiaris", "test": "In vivo percent change in canine heart rate at 3 ug/Kg/min.", "assay_type": "functional, Canis lupus familiaris", "outline": "as §1"}, "Canis familiaris [7]": {"test_system": "Canis familiaris", "test": "In vivo percent change in canine mean arterial blood pressure (MABP) at 300 ug/Kg/min.", "assay_type": "functional, Canis lupus familiaris", "outline": "as §1"}, "Canis familiaris [8]": {"test_system": "Canis familiaris", "test": "In vivo percent change in canine renal blood flow (RBF) at 300 ug/Kg/min.", "assay_type": "functional, Canis lupus familiaris, Kidney", "outline": "as §1"}, "Canis familiaris [9]": {"test_system": "Canis familiaris", "test": "In vivo percent change in canine heart rate at 300 ug/Kg/min.", "assay_type": "functional, Canis lupus familiaris", "outline": "as §1"}, "Canis familiaris [10]": {"test_system": "Canis familiaris", "test": "In vivo percent change in canine mean arterial blood pressure (MABP) at 30 ug/Kg/min.", "assay_type": "functional, Canis lupus familiaris", "outline": "as §1"}, "Canis familiaris [11]": {"test_system": "Canis familiaris", "test": "In vivo percent change in canine renal blood flow (RBF) at 30 ug/Kg/min.", "assay_type": "functional, Canis lupus familiaris, Kidney", "outline": "as §1"}, "Canis familiaris [12]": {"test_system": "Canis familiaris", "test": "In vivo percent change in canine mean arterial blood pressure (MABP) at 3 ug/Kg/min.", "assay_type": "functional, Canis lupus familiaris", "outline": "as §1"}, "Canis familiaris [13]": {"test_system": "Canis familiaris", "test": "Renal vasodilator activity in anesthetized dogs and percent change in mean arterial blood pressure (MABP) was determined at 30 ug/kg min", "assay_type": "functional, Canis lupus familiaris", "outline": "as §1"}, "Canis familiaris [14]": {"test_system": "Canis familiaris", "test": "Renal vasodilator activity in anesthetized dogs and percent change in heart rate (HR) was determined at 30 ug/kg min", "assay_type": "functional, Canis lupus familiaris", "outline": "as §1"}, "Canis familiaris [15]": {"test_system": "Canis familiaris", "test": "Renal vasodilator activity in anesthetized dogs and percent change in renal vascular resistance (RVR) was determined at 3 ug/kg min", "assay_type": "functional, Canis lupus familiaris", "outline": "as §1"}, "Canis familiaris [16]": {"test_system": "Canis familiaris", "test": "Renal vasodilator activity in anesthetized dogs and percent change in mean arterial blood pressure (MABP) was determined at 3 ug/kg min", "assay_type": "functional, Canis lupus familiaris", "outline": "as §1"}, "Canis familiaris [17]": {"test_system": "Canis familiaris", "test": "Renal vasodilator activity in anesthetized dogs and percent change in renal vascular resistance (RVR) was determined at 30 ug/kg min", "assay_type": "functional, Canis lupus familiaris", "outline": "as §1"}, "Canis familiaris [18]": {"test_system": "Canis familiaris", "test": "Renal vasodilator activity in anesthetized dogs and percent change in mean arterial blood pressure (MABP) was determined at 300 ug/kg min", "assay_type": "functional, Canis lupus familiaris", "outline": "as §1"}, "[19]": {"test": "Average max percent decrease in RVR (renal vascular resistance) was determined.", "outline": "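Secondary protocol in anesthetized dogs. Drug given as iv infusion at progressively increasing rates, each dose level for 5 min. The maximum effect is taken as the largest percent decrease in renal vascular resistance (RVR) reached with the compound. RVR is calculated as mean arterial blood pressure / mean renal blood flow.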"}, "Canis familiaris [20]": {"test_system": "Canis familiaris", "test": "Renal vasodilator activity in anesthetized dogs and percent change in heart rate (HR) was determined at 300 ug/kg min", "assay_type": "functional, Canis lupus familiaris", "outline": "as §1"}, "Canis familiaris [21]": {"test_system": "Canis familiaris", "test": "Renal vasodilator activity in anesthetized dogs and percent change in renal blood flow (RBF) was determined at 300 ug/kg min", "assay_type": "functional, Canis lupus familiaris, Kidney", "outline": "as §1"}, "Canis familiaris [22]": {"test_system": "Canis familiaris", "test": "Renal vasodilator activity in anesthetized dogs and percent change in renal vascular resistance (RVR) was determined at 300 ug/kg min", "assay_type": "functional, Canis lupus familiaris", "outline": "as §1"}, "[23]": {"test": "Ratio of ED30 of iliac vascular resistant (IVR) to the ED15 of RVR (renal vascular resistance)", "assay_type": "functional", "outline": "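Anesthetized dogs in the secondary cumulative-infusion protocol, each dose level 5 min. Selectivity ratio is the dose giving a 30% change in iliac vascular resistance divided by the RVR ED15, the cumulative dose decreasing renal vascular resistance by 15%.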"}, "Canis familiaris [24]": {"test_system": "Canis familiaris", "test": "Renal vasodilator activity in anesthetized dogs and percent change in heart rate (HR) was determined at 3 ug/kg min", "assay_type": "functional, Canis lupus familiaris", "outline": "as §1"}, "Canis familiaris [25]": {"test_system": "Canis familiaris", "test": "Renal vasodilator activity in anesthetized dogs and percent change in renal blood flow (RBF) was determined at 3 ug/kg min", "assay_type": "functional, Canis lupus familiaris, Kidney", "outline": "as §1"}, "[26]": {"test": "Ratio of ED20 of MABP (mean arterial blood pressure) to the ED15 of RVR ( renal vascular resistance).", "assay_type": "functional", "outline": "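Anesthetized dogs in the secondary cumulative-infusion protocol, each dose level 5 min. Selectivity ratio is the dose giving a 20% change in mean arterial blood pressure divided by the cumulative dose lowering renal vascular resistance 15% (RVR ED15).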"}, "Canis familiaris [27]": {"test_system": "Canis familiaris", "test": "Compound was evaluated for renal vasodilator activity and represented as ED15 (intravenous administration)", "assay_type": "functional", "details": "Canis lupus familiaris", "outline": "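Secondary protocol in anesthetized dogs with iv infusion at progressively increasing rates, each level infused 5 min. Potency is the cumulative dose (µg/kg) that lowered renal vascular resistance (MABP / mean RBF) by 15%. Minimum change needed for significance (p = 0.95) is 16% for RVR.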"}, "Canis familiaris [28]": {"test_system": "Canis familiaris", "test": "Renal vasodilator activity in anesthetized dogs and percent change in renal blood flow (RBF) was determined at 30 ug/kg min", "assay_type": "functional, Canis lupus familiaris, Kidney", "outline": "as §1"}, "Canis familiaris [29]": {"test_system": "Canis familiaris", "test": "In vivo percent change in renal blood flow at 30 ug/Kg/min.", "assay_type": "functional, Canis lupus familiaris, Kidney", "outline": "as §1"}, "Canis familiaris [30]": {"test_system": "Canis familiaris", "test": "Renal vasodilator activity in anesthetized dogs and percent change in mean arterial blood pressure (MABP) was determined at 3 ug/Kg/min", "assay_type": "functional, Canis lupus familiaris", "outline": "as §1"}}, "note": "Peptide text beside a SMILES is read from it. * marks the point of attachment. Butanoyl(4-(4-HOPh)) = O=C(CCCc1ccc(O)cc1)*", "data": [{"smiles": "Cl.NCCCNC(=O)[C@H](Cc1ccccc1)NC(=O)[C@@H]1CCCN1C(=O)CCCc1ccccc1", "values": [{"measurement": "Change", "setting": "Canis familiaris [1]", "result": 0, "unit": "%"}, {"measurement": "Change", "setting": "Canis familiaris [2]", "result": 0, "unit": "%"}, {"measurement": "Change", "setting": "Canis familiaris [3]", "result": 0, "unit": "%"}, {"measurement": "Change", "setting": "Canis familiaris [4]", "result": -8.9, "unit": "%"}, {"measurement": "Change", "setting": "Canis familiaris [5]", "result": -3.8, "unit": "%"}, {"measurement": "Change", "setting": "Canis familiaris [6]", "result": 0, "unit": "%"}, {"measurement": "Change", "setting": "Canis familiaris [7]", "result": -2.7, "unit": "%"}, {"measurement": "Change", "setting": "Canis familiaris [8]", "result": 6.5, "unit": "%"}, {"measurement": "Change", "setting": "Canis familiaris [9]", "result": -5.3, "unit": "%"}, {"measurement": "Change", "setting": "Canis familiaris [10]", "result": 0, "unit": "%"}, {"measurement": "Change", "setting": "Canis familiaris [11]", "result": 5, "unit": "%"}, {"measurement": "Change", "setting": "Canis familiaris [12]", "result": 0, "unit": "%"}]}, {"smiles": "CC(Cc1ccc(O)cc1)(NC(=O)[C@@H]1CCCN1C(=O)CCCc1ccc(O)cc1)C(=O)N[C@@H](CCCN=C(N)N)C(=O)O", "note": "(some centres not stated)", "values": [{"measurement": "Change", "setting": "Canis familiaris [13]", "result": -3, "unit": "%"}, {"measurement": "Change", "setting": "Canis familiaris [14]", "result": -7.5, "unit": "%"}, {"measurement": "Change", "setting": "Canis familiaris [15]", "result": -19, "unit": "%"}, {"measurement": "Change", "setting": "Canis familiaris [16]", "result": -2.5, "unit": "%"}, {"measurement": "Change", "setting": "Canis familiaris [17]", "result": -20, "unit": "%"}, {"measurement": "Change", "setting": "Canis familiaris [18]", "result": 1, "unit": "%"}, {"measurement": "Decrease", "setting": "[19]", "result": 16, "unit": "%"}, {"measurement": "Change", "setting": "Canis familiaris [20]", "result": 2.4, "unit": "%"}, {"measurement": "Change", "setting": "Canis familiaris [21]", "result": 28, "unit": "%"}, {"measurement": "Change", "setting": "Canis familiaris [22]", "result": -17, "unit": "%"}, {"measurement": "Ratio", "setting": "[23]", "result": "< 9"}, {"measurement": "Change", "setting": "Canis familiaris [24]", "result": 3.5, "unit": "%"}, {"measurement": "Change", "setting": "Canis familiaris [25]", "result": 20, "unit": "%"}, {"measurement": "Ratio", "setting": "[26]", "result": ">1665"}, {"measurement": "ED15", "setting": "Canis familiaris [27]", "result": 0.0455, "unit": "mg/kg"}, {"measurement": "Change", "setting": "Canis familiaris [28]", "result": 28, "unit": "%"}]}, {"smiles": "CC(CN[C@@H](CCCN=C(N)N)C(=O)O)(Cc1ccccc1)NC(=O)[C@@H]1CCCN1C(=O)CCCc1ccccc1", "note": "(some centres not stated)", "values": [{"measurement": "Change", "setting": "Canis familiaris [1]", "result": -7, "unit": "%"}, {"measurement": "Change", "setting": "Canis familiaris [2]", "result": 11, "unit": "%"}, {"measurement": "Change", "setting": "Canis familiaris [3]", "result": -12, "unit": "%"}, {"measurement": "Change", "setting": "Canis familiaris [29]", "result": 10, "unit": "%"}, {"measurement": "Change", "setting": "Canis familiaris [4]", "result": -4, "unit": "%"}, {"measurement": "Change", "setting": "Canis familiaris [5]", "result": -9, "unit": "%"}, {"measurement": "Change", "setting": "Canis familiaris [6]", "result": 0, "unit": "%"}, {"measurement": "Change", "setting": "Canis familiaris [30]", "result": -2, "unit": "%"}, {"measurement": "Change", "setting": "Canis familiaris [7]", "result": 8, "unit": "%"}, {"measurement": "Change", "setting": "Canis familiaris [8]", "result": 4, "unit": "%"}, {"measurement": "Change", "setting": "Canis familiaris [9]", "result": -23, "unit": "%"}, {"measurement": "Change", "setting": "Canis familiaris [10]", "result": 0, "unit": "%"}]}, {"smiles": "O=C(NCC(=O)N1CCC[C@H]1C(=O)O)[C@H](Cc1ccccc1)NC(=O)[C@@H]1CCCN1C(=O)CCCc1ccc(O)cc1", "note": "({Butanoyl(4-(4-HOPh))}-PFGP-OH)", "values": [{"measurement": "Change", "setting": "Canis familiaris [1]", "result": -1.5, "unit": "%"}, {"measurement": "Change", "setting": "Canis familiaris [2]", "result": 2.5, "unit": "%"}, {"measurement": "Change", "setting": "Canis familiaris [3]", "result": -4.5, "unit": "%"}, {"measurement": "Change", "setting": "Canis familiaris [4]", "result": -8.5, "unit": "%"}, {"measurement": "Change", "setting": "Canis familiaris [5]", "result": 74.5, "unit": "%"}, {"measurement": "Change", "setting": "Canis familiaris [6]", "result": -2.5, "unit": "%"}, {"measurement": "Change", "setting": "Canis familiaris [7]", "result": -1.5, "unit": "%"}, {"measurement": "Change", "setting": "Canis familiaris [8]", "result": 7, "unit": "%"}, {"measurement": "Change", "setting": "Canis familiaris [9]", "result": 1.5, "unit": "%"}, {"measurement": "Change", "setting": "Canis familiaris [10]", "result": -1, "unit": "%"}, {"measurement": "Change", "setting": "Canis familiaris [11]", "result": -43, "unit": "%"}, {"measurement": "Change", "setting": "Canis familiaris [12]", "result": -2, "unit": "%"}]}]}
